Screening results (PubChem)
The list is not random: actives were taken first. Their share in the collection is about 2%.
HSP90 inh – blocks HSP90-mediated luciferase refolding in reticulocyte lysate; AID 1789; actives 0.91% (n = 290,000); Rabbit reticulocyte lysate, luciferase refolding luminescence, 3 h; inhibition, % at 5.6 µM;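 active = inhibition above the screen-wide mean plus 3 SD, computed separately per campaign, cut at about 16% in these data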;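 also: 0% = DMSO wells and 100% = 60 µM geldanamycin wells; inhibitors lower the luminescence because luciferase stays unfolded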
STAT1 inh – STAT1 signaling inhibition. actives 0.35% (n = 200,000). inhibition, % at 5.5 µM. NIH 3T3 STAT1-luciferase reporter, IFN-gamma, luminescence;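 active = inhibition above a set limit, the mean inhibition across all tested compounds plus 3 SD, cut at about 34% in these data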;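 also: 0% = IFN-gamma with DMSO and 100% = IFN-gamma with 300 µM nifuroxazide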
STAT3 blocker – inhibitors of IL-6 induced STAT3 signaling; U3A cells, IL-6 STAT3-luciferase reporter, luminescence; host cell line lacks STAT1; inhibition, % at 5.5 µM; actives 0.89% (n = 190,000);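 active = inhibition above the mean inhibition across all screened compounds plus 3 SD, cut at about 44% in these data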;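 also: 0% = DMSO only wells and 100% = 100 µM nifuroxazide control wells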
STAT3 act – STAT3 signaling activation; U3A cells, IL-6 STAT3-luciferase reporter, luminescence; 100% = signal with IL-6 EC80 alone; activation (% of control), % at 5.6 µM; actives 0.91% (n = 190,000);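 active = activation above the screen-wide mean of compound activation plus 3 SD, cut at about 130% in these data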;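 also: 0% = background luminescence of wells with medium and substrate only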
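Material: human U3A cells carrying STAT3-luciferase construct. Measured by: reporter luminescence signal. Timing: compound 1 h, then IL-6 6 h at 37 °C.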
* hit, by the source's call; . = no result shown.

SMILES | HSP90 inh | STAT1 inh | STAT3 blocker | STAT3 act
O=C(CS(=O)CC(=O)N(CC(=O)NC1CCCC1)c1ccccc1F)Nc1ccc(F)cc1 (configuration not stated) | 1 | . | . | .
Cc1occc1C(=O)N/N=C/c1ccc(-c2ccccc2)cc1 | 45* | . | . | .
CCOc1ccc(N(C)C(=O)CCc2nnc3ccc(NCc4ccco4)nn23)cc1 | -7 | . | . | .
CSc1nc2ccc(S(=O)(=O)N3CCOCC3)cc2s1 | -1 | 2 | -39 | 135*
CCOC(=O)C(=CNc1cc(C)nn1C(C)(C)C)C(=O)OCC | 2 | 15 | 0 | 105
CC[n+]1c(/C=C2/C=C(C)CC(C)(C)C2)sc2ccc(OC)cc21 | -3 | 26 | 58* | 54
CCN1CCN(Cc2ccc(NC(=O)c3ccc(C)c(/C=C/c4cnc(Nc5cc(N6CCNCC6)nc(C)n5)cn4)c3)cc2C(F)(F)F)CC1 | -5 | . | . | .
CCCCN(C(=O)C1CC(=O)N(Cc2ccc(C)cc2)C1)c1c(N)n(CC(C)C)c(=O)[nH]c1=O (configuration not stated) | 1 | . | . | .
CN=c1scc(C)n1/N=C/c1ccc(O)cc1O | 8 | 56* | 61* | 52
Cc1nc(N[C@@H](Cc2c[nH]c3ccccc23)C(=O)O)c2oc3ccccc3c2n1 | -2 | 11 | -55 | 150*
CCOC(=O)c1ccc(NC(=O)N2CCN(Cc3ccccc3)CC2)cc1 | -1 | -10 | -28 | 133*
Cc1cccc(N2CCN(C(=O)c3c(-c4ccccc4)noc3C)CC2)c1C | 2 | . | . | .
Cc1ccc(-n2c(-c3ccc(Br)cc3)c[n+]3c2CCc2ccc4cccnc4c2-3)cc1 | 2 | 39* | 75* | 42
CCOCC(=O)Nc1nc(C)cc(C)n1 | -3 | -1 | -2 | 103
O=C(c1ccco1)[C@@H]1[C@@H]2C(=O)N(c3ccc(F)cc3)C(=O)[C@@H]2C2c3ccccc3C=CN21 (some centres not stated) | 6 | -4 | -34 | 134*
CC1(C)CC(=O)C2=C(C1)N1C(=C(C#N)C2c2ccc(Cl)cc2)N=C(N)c2ccccc21 (configuration not stated) | -5 | -6 | -34 | 129
O=C(Nc1ccon1)c1ccc2c(c1)OCO2 | -1 | -13 | 0 | 103
O=C(Nc1cccc(NC(=O)c2cccs2)c1)c1ccc([N+](=O)[O-])o1 | 33* | . | . | .
Cc1nnc(SCc2nc3ccccc3s2)n1N | -2 | -37 | -50 | 141*
CNc1nc(-c2ccccn2)nnc1-c1ccccc1 | 1 | -2 | 3 | 102
C=CCNC(=O)c1ccc(NC(=O)C2=CSCCO2)cc1 | 17* | . | . | .
CCCn1c(CCNC(=O)c2ccco2)nc2ccccc21 | 1 | . | . | .
O=C(COc1ccc(Cl)cc1Cl)Nc1ccccn1 | 87* | 89* | 111* | 8
CCCCNC(=O)CCN1N=C(c2ccccc2)CCC1=O | -4 | 6 | 8 | 97
COc1ccc(C(=O)N2CC(=O)N(CCc3ccccc3)C(=O)C2)cc1OC | -1 | 0 | -46 | 144*
SMILES | HSP90 inh | STAT1 inh | STAT3 blocker | STAT3 act
O=C(CC(C(=O)O)c1c[nH]c2ccccc12)c1ccccc1 (configuration not stated) | -1 | -4 | -34 | 136*
COc1ccc(CCN2CCCn3c2nc2c3c(=O)n(C)c(=O)n2C)cc1OC | -3 | . | . | .
Cc1ccc(C(=O)NCCc2c[nH]c3ccccc23)s1 | -3 | . | . | .
COc1cccc2sc(Nc3nnc(-c4cccs4)o3)nc12 | 4 | -43 | -80 | 172*
Nc1nccc(-c2ccc(-n3cnc4ccccc43)cc2)n1 | 0 | 1 | -37 | 133*
Cc1ccc(C2C(C#N)=C(N)Oc3n[nH]c(-c4cccs4)c32)cc1 (configuration not stated) | 8 | 6 | 0 | 103
Cn1c(Cl)c(C(=O)Nc2ccc(Cl)cc2)c2ccccc21 | 2 | -8 | -50 | 155*
O=C(Nc1ccc(NC(=O)c2cccc([N+](=O)[O-])c2)cc1)c1cccc([N+](=O)[O-])c1 | 3 | . | . | .
COc1ccc(Cc2nc3ccc(C(=O)NC(C)c4cn(C)nc4C)cc3o2)cc1 (configuration not stated) | -4 | . | . | .
Nn1cnnc1N/N=C/c1cc(Br)cc(Br)c1O | 68* | -8 | 5 | 104
O=c1c2cccc(Cl)c2nc2n1Cc1ccccc1-2 | 1 | . | . | .
Nc1cccc2nc3ccccc3cc12 | 0 | -133 | -62 | 151*
Cc1nnc(SCC(=O)Nc2ccc([N+](=O)[O-])cc2)n1C | -2 | . | . | .
COc1cccc(C(=O)NC(=S)Nc2ccccc2N2CCCCC2)c1 | 9 | . | . | .
O=C(C1=C[C@H](C2CC2)C[C@H](OCCCCO)O1)N1CCN(Cc2ccc3c(c2)OCO3)CC1 | 17* | 1 | . | .
Cc1ccccc1NC(=O)CN1CCN(Cc2ccccc2)CC1 | -1 | . | . | .
Cc1cc(NC(=O)CCC(=O)N(c2ccccc2)C(C(=O)NC2CCCC2)c2ccccc2F)no1 (configuration not stated) | 2 | . | . | .
CN1CCN(c2ccc(-c3ccc4ccccc4n3)cc2)CC1 | 89* | 95* | 112* | 9
N#Cc1c(NC(=O)/C=C/c2ccco2)sc2c1CCCC2 | -1 | -81 | -67 | 154*
CC(C)(C)c1ccc(OCc2ccc(C(=O)N/N=C/c3ccc(O)c(O)c3)cc2)cc1 | 17* | -1 | -7 | 114
C[C@@H]1C=C(C(=O)N2CCN(Cc3ccc4c(c3)OCO4)CC2)O[C@H](OCCCCO)C1 | 10 | 11 | . | .
CC(/C=C1\SC(=O)N(CCCC(=O)O)C1=O)=C\c1ccccc1 | 37* | 36* | 84* | 31
CN1CCN(C(=O)/C=C/c2ccc(C#N)cc2)CC1 | 4 | . | . | .
c1ccc(-c2ccc(-c3nc(-c4ccccn4)no3)cc2)cc1 | 78* | 92* | 109* | 10
CCN(CC)CCN(C(=O)c1ccc(C(=O)c2ccccc2)cc1)c1nc2cc3c(cc2s1)OCO3 | 4 | . | . | .
SMILES | HSP90 inh | STAT1 inh | STAT3 blocker | STAT3 act
COc1cc(CNc2ncc(-c3ccc(Br)cc3)n2C)cc(OC)c1O | -4 | . | . | .
Cc1ccc(NCc2ccc(O)c3ncccc23)cc1C | -2 | -5 | -39 | 135*
O=C(O)C(=O)Cc1c[nH]c2ccccc12 | -4 | 10 | -23 | 133*
Cc1nnc(NC(=O)C2COc3ccccc3O2)s1 (configuration not stated) | 1 | -33 | -14 | 116
COc1ccccc1NC(=O)C1=C(C)NC2=C(C(=O)CC(c3ccc(OC)c(OC)c3)C2)C1c1coc2ccccc2c1=O (configuration not stated) | 16* | 3 | 18 | 87
CCOC(=O)C1=C(O)c2ccccc2C(=O)/C1=C\c1ccc(C)cc1 | 0 | 10 | -40 | 134*
COCCCNC(=O)COc1ccc(S(=O)(=O)NCc2ccccc2)cc1Cl | 1 | -1 | 1 | 100
CCc1ccc(OCc2ccc(C(=O)NCc3ccccn3)o2)cc1 | 17* | -21 | -3 | 108
